# Results as given in ChEMBL document CHEMBL4689842, “EUbOPEN Chemogenomics Library wave 1” (2021).
# Tests used:
# [1] = test system: Fibroblast; assay: Incucyte cell viability with human fibroblast; assay type: toxicity, cell-based; conditions: 10 µM, compound concentration 10 uM; further: filed as whole numbers so only -1 and 0 and 1 occur
# [2] = test system: HEK-293T; assay: Multiplex assay against HEK293T; assay type: toxicity, cell-based; conditions: human;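 on Population Tubulin-Different-Phenotype (%): share of the cells with healthy nuclei that show this phenotype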
# Outline: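 Compound was added to live cells that had been stained at seeding with Hoechst33342, BioTracker Green Microtubule Cytoskeleton Dye, MitoTracker Red and Annexin V Alexa Fluor 680, and imaging followed on a CQ1 microscope at 37°C and 5% CO2. CellPathfinder machine-learning gating divided cells into Hoechst high-intensity objects or normal cells, normal cells into healthy, pyknosed or fragmented nuclei, and pyknosed cells into mitotic or apoptotic. Tubulin, mitochondrial-mass and membrane-permeability phenotypes are per cents of healthy-nucleus cells.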
# [3] = 12 h, 1 µM, compound concentration 1 uM, replicate 1
# [4] = 12 h, 1 µM, compound concentration 1 uM, replicate 2
# [5] = 12 h, 10 µM, compound concentration 10 uM, replicate 1
# [6] = 12 h, 10 µM, compound concentration 10 uM, replicate 2
# [7] = 24 h, 1 µM, compound concentration 1 uM, replicate 1
# [8] = 24 h, 1 µM, compound concentration 1 uM, replicate 2
# [9] = 24 h, 10 µM, compound concentration 10 uM, replicate 1
# [10] = 24 h, 10 µM, compound concentration 10 uM, replicate 2
structure (smiles),measurement,setting,value
CN(C)C/C=C/C(=O)Nc1cc2c(Nc3ccc(F)c(Cl)c3)ncnc2cc1O[C@H]1CCOC1.O=C(O)/C=C\C(=O)O.O=C(O)/C=C\C(=O)O [AFATINIB DIMALEATE],Growth Rate,"[1]; 0 h, replicate number 1, timepoint 0 hours",0
same,Growth Rate,"[1]; 0 h, replicate number 2, timepoint 0 hours",1
same,Growth Rate,"[1]; 6 h, replicate number 1, timepoint 6 hours",0
same,Growth Rate,"[1]; 12 h, replicate number 1, timepoint 12 hours",0
same,Growth Rate,"[1]; 18 h, replicate number 1, timepoint 18 hours",0
same,Growth Rate,"[1]; 24 h, replicate number 1, timepoint 24 hours",0
same,Population Apoptotic (%),[2]; [3],26%
same,Population Fragmented Nuclei (%),[2]; [3],23%
same,Population Healthy Nuclei (%),[2]; [3],54%
same,Population Hoechst High Intensity Objects (%),[2]; [3],15%
same,Population Membrane Permeable-Phenotype (%),[2]; [3],5%
same,Population Mitochondria Different-Phenotype (%),[2]; [3],4%
same,Population Mitotic Cells (%),[2]; [3],73%
same,Population Normal (%),[2]; [3],84%
same,Population Pyknosed Nuclei (%),[2]; [3],22%
same,Population Tubulin-Different-Phenotype (%),[2]; [3],5%
same,Total Cell Count,[2]; [3],581
same,Population Apoptotic (%),[2]; [4],16%
same,Population Fragmented Nuclei (%),[2]; [4],6%
same,Population Healthy Nuclei (%),[2]; [4],87%
same,Population Hoechst High Intensity Objects (%),[2]; [4],3%
same,Population Membrane Permeable-Phenotype (%),[2]; [4],4%
same,Population Mitochondria Different-Phenotype (%),[2]; [4],13%
same,Population Mitotic Cells (%),[2]; [4],83%
same,Population Normal (%),[2]; [4],96%
same,Population Pyknosed Nuclei (%),[2]; [4],5%
same,Population Tubulin-Different-Phenotype (%),[2]; [4],10%
same,Total Cell Count,[2]; [4],1304
same,Population Apoptotic (%),[2]; [5],23%
same,Population Fragmented Nuclei (%),[2]; [5],17%
same,Population Healthy Nuclei (%),[2]; [5],32%
same,Population Hoechst High Intensity Objects (%),[2]; [5],18%
same,Population Membrane Permeable-Phenotype (%),[2]; [5],17%
same,Population Mitochondria Different-Phenotype (%),[2]; [5],35%
same,Population Mitotic Cells (%),[2]; [5],76%
same,Population Normal (%),[2]; [5],81%
same,Population Pyknosed Nuclei (%),[2]; [5],50%
same,Population Tubulin-Different-Phenotype (%),[2]; [5],82%
same,Total Cell Count,[2]; [5],647
same,Population Apoptotic (%),[2]; [6],17%
same,Population Fragmented Nuclei (%),[2]; [6],3%
same,Population Healthy Nuclei (%),[2]; [6],53%
same,Population Hoechst High Intensity Objects (%),[2]; [6],4%
same,Population Membrane Permeable-Phenotype (%),[2]; [6],9%
same,Population Mitochondria Different-Phenotype (%),[2]; [6],64%
same,Population Mitotic Cells (%),[2]; [6],82%
same,Population Normal (%),[2]; [6],96%
same,Population Pyknosed Nuclei (%),[2]; [6],42%
same,Population Tubulin-Different-Phenotype (%),[2]; [6],97%
same,Total Cell Count,[2]; [6],999
same,Population Apoptotic (%),[2]; [7],25%
same,Population Fragmented Nuclei (%),[2]; [7],17%
same,Population Healthy Nuclei (%),[2]; [7],71%
same,Population Hoechst High Intensity Objects (%),[2]; [7],10%
same,Population Membrane Permeable-Phenotype (%),[2]; [7],6%
same,Population Mitochondria Different-Phenotype (%),[2]; [7],3%
same,Population Mitotic Cells (%),[2]; [7],74%
same,Population Normal (%),[2]; [7],89%
same,Population Pyknosed Nuclei (%),[2]; [7],11%
same,Population Tubulin-Different-Phenotype (%),[2]; [7],7%
same,Total Cell Count,[2]; [7],598
same,Population Apoptotic (%),[2]; [8],12%
same,Population Fragmented Nuclei (%),[2]; [8],20%
same,Population Healthy Nuclei (%),[2]; [8],76%
same,Population Hoechst High Intensity Objects (%),[2]; [8],3%
same,Population Membrane Permeable-Phenotype (%),[2]; [8],4%
same,Population Mitotic Cells (%),[2]; [8],87%
same,Population Normal (%),[2]; [8],96%
same,Population Pyknosed Nuclei (%),[2]; [8],3%
same,Population Tubulin-Different-Phenotype (%),[2]; [8],9%
same,Total Cell Count,[2]; [8],2098
same,Population Apoptotic (%),[2]; [9],39%
same,Population Fragmented Nuclei (%),[2]; [9],23%
same,Population Healthy Nuclei (%),[2]; [9],34%
same,Population Hoechst High Intensity Objects (%),[2]; [9],19%
same,Population Membrane Permeable-Phenotype (%),[2]; [9],10%
same,Population Mitochondria Different-Phenotype (%),[2]; [9],58%
same,Population Mitotic Cells (%),[2]; [9],60%
same,Population Normal (%),[2]; [9],80%
same,Population Pyknosed Nuclei (%),[2]; [9],42%
same,Population Tubulin-Different-Phenotype (%),[2]; [9],77%
same,Total Cell Count,[2]; [9],637
same,Population Apoptotic (%),[2]; [10],25%
same,Population Fragmented Nuclei (%),[2]; [10],12%
same,Population Healthy Nuclei (%),[2]; [10],55%
same,Population Hoechst High Intensity Objects (%),[2]; [10],9%
same,Population Membrane Permeable-Phenotype (%),[2]; [10],6%
same,Population Mitochondria Different-Phenotype (%),[2]; [10],69%
same,Population Mitotic Cells (%),[2]; [10],74%
same,Population Normal (%),[2]; [10],90%
same,Population Pyknosed Nuclei (%),[2]; [10],32%
same,Population Tubulin-Different-Phenotype (%),[2]; [10],90%
same,Total Cell Count,[2]; [10],1048
